From ChEMBL document CHEMBL3822422, “Discovery of the First α-Amino-3-hydroxy-5-methyl-4-isoxazolepropionic Acid (AMPA) Receptor Antagonist Dependent upon Transmembrane AMPA Receptor Regulatory Protein (TARP) γ-8” (J Med Chem, 2016)

Target: T1, Glutamate receptor 1 (Homo sapiens, UniProt P42261)
Experiment: Antagonist activity at human iGluA1 receptor flop isoform expressed in CHO-S cells coexpressing TARP gamma-3 assessed as inhibition of glutamate-induced increase in intracellular calcium levels after 2 mins followed by cyclothiazide/glutamate addition by fluorescence imaging plate reader method
Assay type: cell-based
Settings: not given
Outline: (§1)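 Human GluA1 flop transiently co-expressed with the TARP subtype in CHO-S cells. Frozen cells were thawed, plated at 50,000 cells/well and cultured overnight at 37 °C. Buffer was HBSS with 20 mM HEPES pH 7.4, 2.5 mM probenecid and 4 mM CaCl2. Compound was added, then cyclothiazide (20 μM final) plus glutamate (45 μM final). FLIPR Ca2+ read, normalised to full antagonist block and buffer baseline. Four-parameter IC50; mean ± SEM, n ≥ 2.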

T1 sequence (P42261 whole entry, canonical isoform): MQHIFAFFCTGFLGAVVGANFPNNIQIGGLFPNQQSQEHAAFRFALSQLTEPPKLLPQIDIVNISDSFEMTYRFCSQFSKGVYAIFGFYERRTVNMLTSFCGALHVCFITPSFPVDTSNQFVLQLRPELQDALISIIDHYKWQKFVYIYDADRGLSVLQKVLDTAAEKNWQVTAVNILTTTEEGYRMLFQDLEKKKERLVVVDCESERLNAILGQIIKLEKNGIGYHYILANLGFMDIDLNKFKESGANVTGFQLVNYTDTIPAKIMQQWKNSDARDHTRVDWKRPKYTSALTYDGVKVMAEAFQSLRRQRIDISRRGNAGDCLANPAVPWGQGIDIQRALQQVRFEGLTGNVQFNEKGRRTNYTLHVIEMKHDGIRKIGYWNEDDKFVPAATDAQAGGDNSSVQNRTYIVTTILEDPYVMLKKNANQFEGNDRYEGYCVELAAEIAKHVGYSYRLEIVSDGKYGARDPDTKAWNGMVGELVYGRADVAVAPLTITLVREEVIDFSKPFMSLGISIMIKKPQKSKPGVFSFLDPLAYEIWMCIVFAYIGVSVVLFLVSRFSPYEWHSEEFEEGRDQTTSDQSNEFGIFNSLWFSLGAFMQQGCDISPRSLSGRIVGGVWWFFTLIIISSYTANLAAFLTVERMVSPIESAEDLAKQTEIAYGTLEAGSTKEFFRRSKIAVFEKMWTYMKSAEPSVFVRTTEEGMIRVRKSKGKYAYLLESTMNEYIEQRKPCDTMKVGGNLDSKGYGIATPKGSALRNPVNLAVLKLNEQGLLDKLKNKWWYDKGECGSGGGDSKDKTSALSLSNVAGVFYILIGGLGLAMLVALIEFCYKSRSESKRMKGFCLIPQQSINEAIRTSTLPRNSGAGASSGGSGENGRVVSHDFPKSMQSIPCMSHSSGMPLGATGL

Row | SMILES | IC50 [nM]
1 | N#Cc1ccccc1-c1cc(-c2ccccn2)cn(-c2ccccc2)c1=O [PERAMPANEL] | 243
2 | CN(c1ccc(O)cc1)c1nc(-c2ccccn2)cs1 | > 83300

Target: T1, Glutamate receptor 1
Experiment: (§2) Antagonist activity at human iGluA1 receptor flop isoform expressed in CHO-S cells coexpressing TARP gamma-8 and human EAAT3 assessed as inhibition of glutamate-induced increase in intracellular calcium levels after 2 mins followed by cyclothiazide/glutamate addition by fluo-4 AM dye based fluorescence imaging plate reader method
Assay type: cell-based
Settings: not given
Outline: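 Transiently transfected CHO-S cells (human GluA1Q flop with TARP γ-8 and human EAAT3, DNA ratio 2:3), frozen, thawed, plated overnight at 37 °C; Fluo-4 AM loading 2 h at 22 °C. Compound added, then 2 min later glutamate (5 μM final); cyclothiazide (20 μM) plus glutamate (45 μM) 2 min after. FLIPR Ca2+ read; inhibition relative to 167 μM nonselective antagonist and buffer baseline; four-parameter logistic IC50; mean ± SEM, n ≥ 2.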

Row | SMILES | IC50 [nM]
3 | C[C@@H](c1ccc2[nH]c(=O)sc2c1)c1ccn(-c2ccc(F)cn2)n1 | 53.6
4 | C[C@H](c1ccc2[nH]c(=O)sc2c1)c1ccn(-c2ccccn2)n1 | 615
5 | CN(c1ccc2[nH]c(=O)sc2c1)c1nc(-c2ccccn2)cs1 | 70
6 | CN(c1ccc2[nH]ncc2c1)c1ccn(-c2ccccn2)n1 | 353
7 | CN(c1ccc2[nH]ncc2c1)c1nc(-c2ccccn2)cs1 | 147
8 | N#Cc1ccccc1-c1cc(-c2ccccn2)cn(-c2ccccc2)c1=O [PERAMPANEL] | 1180
9 | CN(c1ccc(O)cc1)c1nc(-c2ccccn2)cs1 | 2970

Target: T2, Cytochrome P450 1A2 (Homo sapiens, UniProt P05177)
T2 sequence (P05177 whole entry): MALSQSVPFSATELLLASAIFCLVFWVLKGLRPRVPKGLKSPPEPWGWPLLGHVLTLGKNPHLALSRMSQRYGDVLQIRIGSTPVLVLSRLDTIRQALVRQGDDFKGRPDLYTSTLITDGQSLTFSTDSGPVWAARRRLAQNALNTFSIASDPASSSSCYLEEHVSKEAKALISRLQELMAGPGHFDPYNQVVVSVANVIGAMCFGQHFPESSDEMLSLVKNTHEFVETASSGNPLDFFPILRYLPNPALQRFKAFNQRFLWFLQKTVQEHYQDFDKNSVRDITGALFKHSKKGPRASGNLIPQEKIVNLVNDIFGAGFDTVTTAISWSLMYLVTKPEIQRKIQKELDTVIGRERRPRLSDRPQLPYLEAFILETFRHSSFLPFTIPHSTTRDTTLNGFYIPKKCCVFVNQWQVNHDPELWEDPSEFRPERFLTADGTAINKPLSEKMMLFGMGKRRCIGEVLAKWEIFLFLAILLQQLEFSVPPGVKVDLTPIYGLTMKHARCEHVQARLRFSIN
Experiment: Inhibition of human CYP1A2
Assay type: ADME
Settings: not given

Row | SMILES | IC50 [nM]
10 | C[C@H](c1ccc2[nH]c(=O)sc2c1)c1ccn(-c2ccccn2)n1 | 4670
11 | CN(c1ccc2[nH]c(=O)sc2c1)c1nc(-c2ccccn2)cs1 | 360
12 | CN(c1ccc2[nH]ncc2c1)c1ccn(-c2ccccn2)n1 | 230
13 | CN(c1ccc2[nH]ncc2c1)c1nc(-c2ccccn2)cs1 | 222

Target: T1, Glutamate receptor 1
Experiment: Antagonist activity at human iGluA1 receptor flop isoform expressed in CHO-S cells coexpressing TARP gamma-4 assessed as inhibition of glutamate-induced increase in intracellular calcium levels after 2 mins followed by cyclothiazide/glutamate addition by fluorescence imaging plate reader method
Assay type: cell-based
Settings: not given
Outline: as §1

Row | SMILES | IC50 [nM]
14 | N#Cc1ccccc1-c1cc(-c2ccccn2)cn(-c2ccccc2)c1=O [PERAMPANEL] | 623
15 | CN(c1ccc(O)cc1)c1nc(-c2ccccn2)cs1 | > 83300

System: Hepatocyte
Experiment: Drug metabolism in rat hepatocytes assessed as glucuronidation by LC/MS/MS analysis
Assay type: ADME, cell-based
Settings: not given

Row | SMILES | Drug metabolism
16 | CN(c1ccc(O)cc1)c1nc(-c2ccccn2)cs1 | metabolite_detected

Target: T1, Glutamate receptor 1
Experiment: Antagonist activity at human iGluA1 receptor flip isoform expressed in CHO-S cells assessed as inhibition of glutamate-induced increase in intracellular calcium levels after 2 mins followed by cyclothiazide/glutamate addition by fluo-4 NW dye based fluorescence imaging plate reader method
Assay type: cell-based
Settings: not given

Row | SMILES | IC50 [nM]
17 | C[C@@H](c1ccc2[nH]c(=O)sc2c1)c1ccn(-c2ccc(F)cn2)n1 | 83300
18 | C[C@H](c1ccc2[nH]c(=O)sc2c1)c1ccn(-c2ccccn2)n1 | 9260
19 | CN(c1ccc2[nH]c(=O)sc2c1)c1nc(-c2ccccn2)cs1 | > 83300
20 | CN(c1ccc2[nH]ncc2c1)c1ccn(-c2ccccn2)n1 | > 83300
21 | CN(c1ccc2[nH]ncc2c1)c1nc(-c2ccccn2)cs1 | > 83300
22 | N#Cc1ccccc1-c1cc(-c2ccccn2)cn(-c2ccccc2)c1=O [PERAMPANEL] | 6510
23 | CN(c1ccc(O)cc1)c1nc(-c2ccccn2)cs1 | > 83300

System: Hepatocyte
Experiment: Drug metabolism in human hepatocytes assessed as sulfation by LC/MS/MS analysis
Assay type: ADME, cell-based
Settings: not given

Row | SMILES | Drug metabolism
24 | CN(c1ccc(O)cc1)c1nc(-c2ccccn2)cs1 | metabolite_detected

System: Rattus norvegicus
Experiment: Anticonvulsant activity in po dosed Sprague-Dawley rat assessed as inhibition of pentylenetetrazole-induced clonic convulsions administered 30 mins prior to PTZ dosing measured over 30 mins
Assay type: functional
Settings: not given

Row | SMILES | ED50 [mg/kg]
25 | N#Cc1ccccc1-c1cc(-c2ccccn2)cn(-c2ccccc2)c1=O [PERAMPANEL] | 10.6

System: UGT
Experiment: Drug metabolism assessed as UGT-mediated compound glucuronidation in human liver microsomes
Assay type: ADME
Settings: read-out: Drug metabolism
Outline: (§3)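 Microsomes incubated with appropriate cofactors for UGT; percent metabolism, n = 1.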

Row | SMILES | metabolised [%]
26 | CN(c1ccc(O)cc1)c1nc(-c2ccccn2)cs1 | 33

System: not listed separately
Experiment: Cmax in rat plasma at 30 mg/kg, po measured on day 1
Assay type: ADME, organism-based
Design: dose 30 mg/kg, route oral
Settings: not given

Row | SMILES | Cmax [ng/mL]
27 | CN(c1ccc2[nH]ncc2c1)c1nc(-c2ccccn2)cs1 | 3740

System: UGT
Experiment: Drug metabolism assessed as UGT-mediated compound glucuronidation in rat liver microsomes
Assay type: ADME
Settings: read-out: Drug metabolism
Outline: as §3

Row | SMILES | metabolised [%]
28 | CN(c1ccc(O)cc1)c1nc(-c2ccccn2)cs1 | 99

System: Rattus norvegicus
Experiment: Protective index, ratio of TD50 for motor impairment to ED50 for inhibition of pentylenetetrazole-induced clonic convulsions in po dosed Sprague-Dawley rat
Settings: not given
Outline: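 PI = inverted screen TD50 divided by PTZ ED50. For the ED50, rats were dosed orally 30 min before PTZ (35 mg/kg, sc), with n = 10 per group. Read-out was % block of clonic convulsions; ED50 given with 95% confidence limits.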

Row | SMILES | Ratio TD50/ED50
29 | N#Cc1ccccc1-c1cc(-c2ccccn2)cn(-c2ccccc2)c1=O [PERAMPANEL] | 0.4

System: not listed separately
Experiment: AUC in rat plasma at 30 mg/kg, po measured on day 1
Assay type: ADME, organism-based
Settings: not given

Row | SMILES | AUC [ng·h/mL]
30 | CN(c1ccc2[nH]ncc2c1)c1nc(-c2ccccn2)cs1 | 52300

System: Rattus norvegicus
Experiment: Toxicity in Sprague-Dawley rat assessed as motor impairment at 30 mg/kg, po by inverted screen test
Assay type: organism-based
Settings: in vivo
Outline: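 Oral dosing in rats, then inverted screen motor-function score. Plasma exposure measured. Mean ± SEM of ≥4 rats/group, compared with vehicle control.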

Row | SMILES | Activity
31 | N#Cc1ccccc1-c1cc(-c2ccccn2)cn(-c2ccccc2)c1=O [PERAMPANEL] | Toxic

System: not listed separately
Experiment: Cmax in rat plasma at 30 mg/kg, po measured on day 4
Assay type: ADME, organism-based
Design: dose 30 mg/kg, route oral
Settings: not given
Outline: (§4)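 Rats dosed orally at 30 mg/kg for 4 days; plasma Cmax and AUC determined.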

Row | SMILES | Cmax [ng/mL]
32 | CN(c1ccc2[nH]ncc2c1)c1nc(-c2ccccn2)cs1 | 1930

Target: T2, Cytochrome P450 1A2
Experiment: Induction of CYP1A2 in human hepatocytes at 0.2 to 20 uM compared to omeprazole
Assay type: ADME, cell-based, Hepatocyte
Settings: not given
Outline: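 Human hepatocytes treated over a concentration range; CYP1A2 fold induction expressed as percent of omeprazole; >30% taken as induction, <15% as none.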

Row | SMILES | Activity [%]
33 | C[C@H](c1ccc2[nH]c(=O)sc2c1)c1ccn(-c2ccccn2)n1 | < 15

System: not listed separately
Experiment: AUC in rat plasma at 30 mg/kg, po measured on day 4
Assay type: ADME, organism-based
Settings: not given
Outline: as §4

Row | SMILES | AUC [ng·h/mL]
34 | CN(c1ccc2[nH]ncc2c1)c1nc(-c2ccccn2)cs1 | 3150

System: not listed separately
Experiment: Clearance in rat
Assay type: ADME, organism-based
Settings: in vivo

Row | SMILES | clearance [mL/min/kg]
35 | C[C@@H](c1ccc2[nH]c(=O)sc2c1)c1ccn(-c2ccc(F)cn2)n1 | 42.2
36 | C[C@H](c1ccc2[nH]c(=O)sc2c1)c1ccn(-c2ccccn2)n1 | 144
37 | CN(c1ccc2[nH]c(=O)sc2c1)c1nc(-c2ccccn2)cs1 | 96.6
38 | CN(c1ccc2[nH]ncc2c1)c1ccn(-c2ccccn2)n1 | 61.3
39 | CN(c1ccc2[nH]ncc2c1)c1nc(-c2ccccn2)cs1 | 71.5
40 | CN(c1ccc(O)cc1)c1nc(-c2ccccn2)cs1 | 234

Target: T1, Glutamate receptor 1
Experiment: as §2, with “gamma-2” for “gamma-8 and human EAAT3”
Assay type: cell-based
Settings: not given

Row | SMILES | IC50 [nM]
41 | C[C@@H](c1ccc2[nH]c(=O)sc2c1)c1ccn(-c2ccc(F)cn2)n1 | 83300
42 | C[C@H](c1ccc2[nH]c(=O)sc2c1)c1ccn(-c2ccccn2)n1 | 83300
43 | CN(c1ccc2[nH]c(=O)sc2c1)c1nc(-c2ccccn2)cs1 | > 83300
44 | CN(c1ccc2[nH]ncc2c1)c1ccn(-c2ccccn2)n1 | > 83300
45 | CN(c1ccc2[nH]ncc2c1)c1nc(-c2ccccn2)cs1 | > 83300
46 | N#Cc1ccccc1-c1cc(-c2ccccn2)cn(-c2ccccc2)c1=O [PERAMPANEL] | 485
47 | CN(c1ccc(O)cc1)c1nc(-c2ccccn2)cs1 | > 83300
